A selection: hits, their analogues and other compounds. The true share with any hit is near 3.7%.
KCNK3 block = human KCNK3 channel inhibition, primary screen. hit rate 0.84% among 340,000. O14649. CHO-KCNK3 thallium flux, FluxOR fluorescence; stronger effect = lower value. B-score at 10 µM;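 active = B-score under library mean minus 4 SD, starting fluorescence ratio at most library mean plus 5 SD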;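 also: more negative B-score means stronger inhibition of thallium flux through KCNK3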
Target sequence (O14649 whole entry, looked up): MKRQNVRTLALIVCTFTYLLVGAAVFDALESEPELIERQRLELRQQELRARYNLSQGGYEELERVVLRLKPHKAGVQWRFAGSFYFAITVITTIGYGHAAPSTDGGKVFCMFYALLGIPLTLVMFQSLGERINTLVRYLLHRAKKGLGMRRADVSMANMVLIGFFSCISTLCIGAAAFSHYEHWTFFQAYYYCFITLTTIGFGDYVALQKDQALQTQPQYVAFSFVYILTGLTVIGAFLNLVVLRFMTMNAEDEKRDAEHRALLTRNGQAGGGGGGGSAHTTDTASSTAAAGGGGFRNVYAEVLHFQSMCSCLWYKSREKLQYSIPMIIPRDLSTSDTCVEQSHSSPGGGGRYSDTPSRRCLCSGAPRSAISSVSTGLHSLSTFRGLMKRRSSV
KCNQ1 act = potentiates or activates the human KCNQ1 potassium channel. hit rate 0.35% among 310,000. CHO-K1 KCNQ1, thallium flux FluxOR fluorescence; stronger effect = higher value. P51787. B-score at 10 µM;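 active = fluorescence ratio B-score, a plate-corrected score, at least three library SD, with initial intensity B-score within 5 SD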
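assay system = KCNQ1-transfected CHO-K1 cells | medium = assay buffer with matched DMSO | probe or stimulus = depolarizing K+/Tl+ stimulus, K2SO4 and Tl2SO4 each 12.5 mM in 5x stock | dosing = single dose | incubation = dye 90 min, compound 20 min, room temperature | detection = kinetic FluxOR fluorescence, 10 s baseline plus 110 s post-stimulus | evaluation = ratio B score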
KCNQ1 inh = inhibitors of human KCNQ1 potassium channel; P51787; CHO-K1 KCNQ1, FluxOR thallium flux fluorescence; stronger effect = higher value; B-score at 10 µM; hit rate 1.3% among 310,000;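 active = compounds whose thallium flux B-score, printed positive for inhibition, exceeds three library SD while starting fluorescence stays within three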;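 also: channel opened by potassium depolarization with thallium stimulus after 20 min compound exposure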
Kir21 block = inhibitors of mouse Kir2.1 inward-rectifier potassium channel | P35561 | HEK293-Kir2.1, FluxOR thallium flux fluorescence; stronger effect = lower value | B-score at 10 µM | hit rate 0.85% among 310,000 | AID 1672;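 active = fluorescence ratio B-score at or below minus 3 SD of library scores, with starting-brightness B-score within 2 SD, cut at about -4.2 in these data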;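 also: channel flux triggered by added potassium and thallium sulfate stimulus; B-score of peak minus minimum fluorescence over baseline after thallium stimulus; more negative B-score means stronger Kir2.1 block with less thallium influx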
hERG protect = compounds protecting human hERG from proarrhythmic drug block; Q12809; CHO-hERG, FluxOR thallium flux, dofetilide IC70 present; activation (rescue from dofetilide block), less the hit threshold, % at 10 µM; hit rate 0.51% among 310,000;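 active = activation above the mean of controls blocked by dofetilide plus 5 SD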;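 also: thallium influx through hERG after potassium depolarization seen as dye fluorescence rise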
KCNK9 block = blocks the human KCNK9 two-pore domain potassium channel | Q9NPC2 | HEK293 KCNK9, FluxOR thallium flux fluorescence; stronger effect = lower value | B-score at 10 µM | hit rate 1.2% among 310,000 | AID 488922;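 active = ratio B-score over 3 SD below the library mean, with starting fluorescence within 5 SD of its mean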;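 also: negative B-score means less thallium flux so channel inhibition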
* hit, by the source's call; i = inactive; · = no result shown.

SMILES	KCNK3 block	KCNQ1 act	KCNQ1 inh	Kir21 block	hERG protect	KCNK9 block
O=S(=O)(c1cccc(-c2n[nH]c(=S)n2-c2ccc(OC(F)(F)F)cc2)c1)N1CCOCC1	i	·	·	·	·	·
CCCCN(CCCC)C(=S)N/N=C/c1c(C)[nH]n(-c2ccccc2)c1=O	i	29*	i	0.9	-7.0	i
COc1ccc(OC)c(COC(=O)c2cccc(S(=O)(=O)N3CCCCC3)c2)c1	-8.78*	·	·	·	·	·
C=CCOc1ccccc1CN1CCSCC1	i	i	i	1.08	-1.3	i
CC(C)CNC(=O)COc1ncnc2sccc12	i	i	i	-0.04	-5.9	i
Oc1ccc(CN2CCc3ccccc3C2)c2cccnc12	i	i	i	-10.3*	-4.9	i
CC(C)=CCC[C@](C)(O[C@@H]1O[C@H](CO[C@@H]2O[C@H](CO)[C@@H](O)[C@H](O)[C@H]2O)[C@@H](O)[C@H](O)[C@H]1O)C1CC[C@]2(C)C1C(=O)CC1[C@@]3(C)CC[C@H](O[C@H]4O[C@@H](CO)[C@H](O)[C@@H](O)[C@@H]4O)C(C)(C)C3CC[C@]12C (some centres undefined)	i	·	·	·	·	·
CC1CCCC(NC(=O)COC(=O)COc2cccc(F)c2)C1C (centres undefined)	i	·	·	·	·	·
Cc1ccc(-n2c(C)cc(C3N=C(N)Nc4nc5ccccc5n43)c2C)c(C)c1 (centres undefined)	i	i	i	0.08	-3.1	-7.53*
CC(C(Sc1ccccc1N)c1ccccc1)[N+](=O)[O-] (centres undefined)	i	i	i	-7.23*	-9.8	i
COc1ccc(NC2CCCN(C(=O)CCc3ccncc3)C2)cc1OC (centres undefined)	i	i	i	-0.23	-7.9	i
CCOc1ccc(NC(=O)CN2CCN(Cc3c(F)cccc3F)CC2)cc1	i	i	i	0.43	-1.6	i
CC1(C)Cc2c(ccc3ccccc23)C(=O)N1	i	i	i	0.88	-14.6	i
COc1ccc(-n2c(C)cc(C(=O)CCl)c2C)cc1	i	8*	i	-1.32	-18.9	i
CCn1c(=O)c([N+](=O)[O-])c(Cl)c2ccccc21	i	i	7*	-0.05	-28.9	i
Cc1ccc(C(=O)C(C)OC(=O)Cc2c[nH]c3ccccc23)cc1 (centres undefined)	i	i	i	-5.16*	-8.4	i
COc1ccc(NC(=O)c2csc(Cc3ccc(Cl)cc3)n2)cc1	i	i	i	-1.49	-12.4	i
NC(=O)c1ccccc1NC(=O)COC(=O)CSCc1cccc(Cl)c1	i	·	·	·	·	·
Cc1ccc(-n2nnnc2/C=C\Nc2cc(C)on2)cc1	i	i	i	1.83	-3.7	i
Clc1ccc(CN2CCC(Cc3ccccc3)CC2)cc1	i	i	i	-7.51*	-1.9	i
Cc1ccccc1NC(=O)c1cccc2c1C(=O)N(C1CCCCC1)C2	i	i	i	-1.04	-8.8	i
Cc1onc(-c2ccccc2)c1C(=O)NNC(=S)NC(=O)c1ccc(Cl)cc1Cl	i	20*	i	-0.41	-4.5	i
CCOc1ccccc1C(=O)Nc1ccccc1O	i	i	i	1.43	-20.2	-6.7*
Cc1cccc(S(=O)(=O)c2c(N)n(Cc3ccco3)c3nc4ccccc4nc23)c1	i	i	6*	0.03	-9.6	i
CCCOc1cccc(-c2cc(C(=O)N/N=C/c3cccnc3)c3ccccc3n2)c1	i	i	9*	0.09	-29.5	i
SMILES	KCNK3 block	KCNQ1 act	KCNQ1 inh	Kir21 block	hERG protect	KCNK9 block
N=C1/C(=C/c2ccc(-c3cccc(C(=O)O)c3)o2)C(=O)N=C2SC=C(c3ccccc3)N12	i	i	7*	-0.62	-29.4	i
COc1cc(CN2CCN(Cc3ccc(SC)cc3)CC2)cc(OC)c1O	i	i	i	0.19	-3.7	i
CC(C)Cc1cc(CN2CCC(CO)(Cc3ccccc3)CC2)[nH]n1	i	i	i	-0.15	-13.6	i
COC(=O)c1c(-c2ccccc2)noc1C	i	i	i	1.32	5.8*	i
CC(=O)c1cccc(N=c2scc(-c3ccc(S(=O)(=O)N4CCOCC4)cc3)n2CCO)c1	i	i	7*	0.16	-16.6	i
CCc1ccc(NC(=O)CSc2nc3ccccc3c(=O)n2CCCN2CCC(C)CC2)cc1	i	i	i	-0.14	-22.7	i
Cc1ccc(S(=O)(=O)NCCSc2nnnn2-c2ccccc2)cc1	i	i	i	-7.08*	-0.3	i
O=C(Nc1nc(=O)c2ccccc2s1)c1ccc(F)cc1	i	23*	i	0.82	-3.1	i
O=C(NC(=S)Nc1ccc(N2CCCCC2)c(Cl)c1)c1cccs1	i	65*	i	-0.81	12.6*	i
C(=C\c1nc(N2CCCC2)c2ccccc2n1)/c1ccccc1	i	i	i	0.44	-17.9	-7.19*
Cc1cc(C)c(NC(=O)CNC(=O)COC(=O)Cc2cccs2)c(C)c1	i	i	i	-1.78	-12.7	i
CC(NCCC1(C(C)C)CCOC(C)(C)C1)c1cccs1 (centres undefined)	i	i	i	-0.42	-7.9	i
CCCCCCC1NC(C(=O)O)CS1 (centres undefined)	i	i	i	2.34	-10.8	i
O=C1CN(C(=O)c2ccc(F)cc2)c2ccccc2N1	i	i	i	-0.93	-2.0	i
CC(C)(C)c1cc(N/C=C\c2nnnn2-c2ccc(Br)cc2)no1	i	i	i	-0.01	7.3*	i
CCC(=O)c1ccc(OCC(O)CN(CCc2ccccc2)Cc2ccccc2)cc1 (centres undefined)	i	i	7*	-1.79	-20.7	i
CN1C(=O)/C(=C\c2ccc(N(C)C)cc2)OC1=S	i	i	11*	-0.96	-17.0	i
CN(C)S(=O)(=O)c1cc([N+](=O)[O-])ccc1N1CCCCCC1	i	i	i	-4.62*	-1.5	i
COc1cc([N+](=O)[O-])ccc1NC(=S)Nc1cc(C(=O)OC(C)C)cc(C(=O)OC(C)C)c1	i	i	6*	0.19	-11.5	i
Cc1ccc(Cn2ccsc2=NC(=O)COC(=O)c2ccc(O)cc2O)cc1	i	i	i	-1.05	-5.0	i
O=C(COC(=O)c1ccc(Br)cc1)NC(=O)NCc1ccccc1	i	·	·	·	·	·
CN1CCN(CCCNC(=O)c2ccc(/C=C3\Sc4ccccc4N(Cc4ccc(F)cc4)C3=O)cc2)CC1	i	i	6*	-0.43	-41.5	i
COc1ccc2[nH]c(C(=O)Nc3cccc(C)n3)cc2c1	i	i	i	-0.66	-2.5	i

Screens: PubChem BioAssay, Johns Hopkins Ion Channel Center
